Data on 47 sequences can be found in the EternaBench riboswitch data.

The data set has as its system MS2 coat protein. Nature of the data set: apparent Kd, MS2 coat protein; higher = weaker binding; RNA-MaP array; theophylline 2 mM where present. In a few lines: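 Designs on Illumina sequencing-chip clusters, transcribed by stalled E. coli RNA polymerase, were exposed to SNAP-549-labelled MS2 coat protein in doubling steps from 0.7 or 1.5 nM up to 3 µM, without and then with constant ligand. The buffer held 100 mM Tris-HCl pH 7.5, 80 mM KCl, 4 mM MgCl2, BSA, DTT, yeast tRNA and Tween-20. Apparent Kd values are medians of filtered per-cluster binding-curve fits to green signal normalised to red-channel RNA signal and control-cluster median Fmax.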

Where [1] appears, read: designed as: ON switch for theophylline, no ligand.
Setting [2] is: ligand present: theophylline, designed as: ON switch for theophylline.
[3] abbreviates: designed as: OFF switch for theophylline, no ligand.
Where [4] appears, read: ligand present: theophylline, designed as: OFF switch for theophylline.

What is called apparent Kd is a dissociation constant that holds for the conditions of the assay. On to “CUUGGUAGAUCCUAGCUGCCAAGAGGUGAUACCAGCAUCGAAAGAUGCCCUUGGCAGCACCAACAUGAGGAUCACCCAUGUAAUA”, for which the “apparent Kd” value is, setting by setting: under setting [1], 70.7 nM; under setting [2], 339 nM.
“ACAUCCAGGUUAAUCGUGGACAUGGUCGAUACCAGUAUUUUAAUCUACCCUUGGCAGCGACAUGAGGAUCACCCAUGUGCGAUGA”: the “apparent Kd” value by setting is: under setting [3], 14.3 nM; under setting [4], 31.4 nM.
On the same counts, the results for “GAUGAUAUUGCAGAUACCAGACACAUGAGGAUCACCCAUGUCGUUGGGUAGCUGGGUCGUGUCCCUUGGCAGCUGCGAUAUCAUC” are 23.3 nM and 138 nM.
As to “UUUUUCGCGGGUGAUACCAGCAAAGCUGUACUGGUCUGGUACAUGAGGAUCACCCAUGUUUGCCCUUGGCAGCGCUCGGGAGAAG”, the “apparent Kd” value reads like this: under setting [3], 29.5 nM; under setting [4], 71.9 nM.
Take “CUGCCAUGCAGAGAUACCAGUGCGCUCAGCACAUGAGGAUCACCCAUGUUGGCUGCCGAUCACCCUUGGCAGCUCUGCAUGGCAG”: the “apparent Kd” value was determined as 10.8 nM under setting [1] and 7.62 nM under setting [2].
On to “AUUUAUUGUCGUGAUACCAGACAUACAUGAGGAUCACCCAUGUUAAGUAACAUUUUUUAGGUCCCUUGGCAGCACUUUUUAAUUA”, for which the “apparent Kd” value came to 26.1 nM under setting [1] and 15.8 nM under setting [2].
On to “AUAUGAUCAUGGGAUACCAGAAAUGGUAUUCCUUUAUUUCUUACAUGAGGAUCACCCAUGUUCCCUUGGCAGCUUAUGAUCAUAU”, for which the “apparent Kd” value worked out at 75 nM under setting [3] and 282 nM under setting [4].
With “AUAUGAUCAUGUGAUACCAGAAAUGGUAGUCUUCACUGGAUUACAUGAGGAUCACCCAUGUUCCCUUGGCAGCAUAUGAUCAUAU”, the “apparent Kd” value came to 43.6 nM under setting [3] and 259 nM under setting [4].
On the same counts, the results for “GCACCAGGUACGGAUACCAGAGCAAGCCAAAUGAGUGAACAUGAGGAUCACCCAUGUUUGCUCCCUUGGCAGCCGUACCUGGUGC” are 9.34 nM and 45.2 nM.
On to “AUGUCAUUGGUGUAGCUGUGAAAUGGCGAUACCAGCGUGGAAACACGCCCUUGGCAGCGCCAAAACAUGAGGAUCACCCAUGUUA”, for which the “apparent Kd” value runs as follows: under setting [3], 87.6 nM; under setting [4], 272 nM.
On to “AAAAUAAAUAAAACACGUAACAUGAAGGAUACCAGCCAGAAAACUGGCCCUUGGCAGCCUCUACAUGAGGAUCACCCAUGUCGUG”, for which the “apparent Kd” value runs as follows: under setting [1], 305 nM; under setting [2], 28 nM.
For “GCACCAGGUACGGAUACCAGAAUUUGCCAAUUGGGUGAACAUGAGGAUCACCCAUGUUAUUUCCCUUGGCAGCCGUACCUGGUGC”, the “apparent Kd” value is, setting by setting: under setting [3], 8.75 nM; under setting [4], 15.9 nM.
Take “ACAUGAGGAUCCGAUACCAGCCACAUGAGGAUCACCCAUGUAGUACAUGAGGAUCACCCAGGCCCUUGGCAGCGGACAUGAGGAU”: the “apparent Kd” value is, setting by setting: under setting [3], 178 nM; under setting [4], 1900 nM.
Take “ACAUGAGGAUCACCCAUGUUCCUCGCCGAUACCAGUGAAGAAGAACGCCCUUGGCAGCGGAAAGAAUAUUUUGGAGAUGAGGUAU”: the “apparent Kd” value is, setting by setting: under setting [3], 164 nM; under setting [4], 189 nM.
For “ACUUCAUGAGGUGAUACCAGCCAAUGACAUGAGGACAUGAGGAUCACCCAUGUUUAUGUAGGCCCUUGGCAGCAUUGUAACAUGA”, the “apparent Kd” value stood at 59.4 nM under setting [1] and 52.3 nM under setting [2].
For the sequence “ACUAGUUGUGCAGAUACCAGACAUGAGGAUCACCCAUGUUUGGGUUGUUCGCAACUUCCUGUCCCUUGGCAGCUGUACAUCUAGA”, the “apparent Kd” value is, setting by setting: under setting [3], 24.9 nM; under setting [4], 138 nM.
Regarding “UAUUUGGUGCGCGAGCGUUGGAUAAUUGAUACCAGUGAAGAAGAGCGCCCUUGGCAGCGAAUCCUAACAUGAGGAUCACCCAUGU”, the “apparent Kd” value by setting is: under setting [1], 41 nM; under setting [2], 56.7 nM.
With “ACGAACUGUAGUGAUACCAGACACACAUGAGGAUCACCCAUGUUGUUAGCAUGGUGAAUAGUCCCUUGGCAGCACAGUUAGUUCG”, the “apparent Kd” value by setting is: under setting [3], 98.6 nM; under setting [4], 217 nM.
For “ACACAUGAGGAUCACCCAUGUCCAAUAGAUACCAGUGAUACGGUGCACCCUUGGCAGCUGUUACUGAGUGAUGGUUCCCUCGGAA”, the “apparent Kd” value came to 67.6 nM under setting [1] and 97.1 nM under setting [2].
The corresponding values for “UCACAUGAGGAUCACCCAUGUACAGGCGAUACCAGCCGUACAUUGGGCCCUUGGCAGCGCAUCGAGACCUUUAUAAGCACCUCGG” are 49.9 nM and 298 nM.
On to “AUUUAUAGUUGUGAUACCAGACUUACAUGAGGAUCACCCAUGUUACUUAAAUGUUUUGAUGUCCCUUGGCAGCACUGUUUUUUUA”, for which the “apparent Kd” value under setting [3] is 16.6 nM.
Take “ACGAUACGACAUGAGGAUCACCCAUGUGAUACCAGCCUGGAAACAGGCCCUUGGCAGCACAAAUACUCCAGAAACGUAUCGAAAA”: the “apparent Kd” value is 204 nM under setting [3] and 469 nM under setting [4].
On the same counts, the results for “GCUGGGUGCGCAAGGACCUGGCGUUGCGAUACCAGCACGGUAACGUGCCCUUGGCAGCGCACAUGAGGAUCACCCAUGUGGUGUU” are 276 nM and 310 nM.
Take “AGAUGCCACUGUGGAUAGCACGAUGCCGAUACCAGCUAGGAAACUAGCCCUUGGCAGCGGUACAUGAGGAUCACCCAUGUAUCCU”: the “apparent Kd” value under setting [4] is 75 nM.
“GCUUGGGUGGCCCAGCCCUGGCAGGGCGAUACCAGCACGGUAACGUGCCCUUGGCAGCGCACAUGAGGAUCACCCAUGUGGUGCG”: the “apparent Kd” value worked out at 127 nM under setting [3] and 266 nM under setting [4].
Turning to “ACGAUAGGACAUGAGGAUCACCCAUGUGAUACCAGCCUGGAAACAGGCCCUUGGCAGCACAAAUACUCCAGAAACCUAUCGAAUA”, the “apparent Kd” value by setting is: under setting [3], 281 nM; under setting [4], 226 nM.
On the same counts, the results for “AACUGGAAAAGUGAUACCAGAGACAUGAGGAUCACCCAUGUACAUGAGGAUCACCCAUGUCUCCCUUGGCAGCACAAAAGGGAGA” are 30.6 nM and 64.8 nM.
The corresponding values for “UCUUGGUCCGCAAGGACCGUGAGUUGCGAUACCAGCACGGUAACGUGCCCUUGGCAGCGCACAUGAGGAUCACCCAUGUGGUGUU” are 281 nM and 318 nM.
Turning to “AUUUUUCUAUCAGAUACCAGACAACUCCAAACAUGAGGAUCACCCAUGUAUUGGGUGUUCGUCCCUUGGCAGCUGUUAAUGUUAA”, the “apparent Kd” value runs as follows: under setting [1], 16.9 nM; under setting [2], 9.41 nM.
As to “AAAAUAAAUAAAACACGUAACAUGAAGGAUACCAGACAGGAAACUGUCCCUUGGCAGCCUCUACAUGAGGAUCACCCAUGUCGUG”, the “apparent Kd” value under setting [2] was found to be 30.8 nM.
In the case of “AUGUCGUUGAAUAUAGCGGCUUGGUGUGAUACCAGAAUGAUCAAAUUCCCUUGGCAGCAUUACAUGAGGAUCACCCAUGUUUAGG”, the “apparent Kd” value is 23.7 nM under setting [1] and 22.9 nM under setting [2].
On to “AAUUGCGUUGGUGAGGCGGUUAAUGGCGAUACCAGCGUGGAAACACGCCCUUGGCAGCGCCAAAACAUGAGGAUCACCCAUGUUA”, for which the “apparent Kd” value worked out at 73.5 nM under setting [3] and 200 nM under setting [4].
For the sequence “GUGAGGUUUGAUGAUACCAGAUGUGGUGGGAACAUGAGGAUCACCCAUGUUGUGAAACAGGUCCCUUGGCAGCAUGAGAGAGCUU”, the “apparent Kd” value runs as follows: under setting [1], 47.8 nM; under setting [2], 44.3 nM.
As to “CAUACUUGAUCCUAUGAGCCUAUUUGUGAUACCAGCAUCUAAAUUUGCCCUUGGCAGCACUAACAUGAGGAUCACCCAUGUUAUA”, the “apparent Kd” value under setting [3] turned out to be 34.9 nM and the “apparent Kd” value under setting [4] amounted to 71.8 nM.
Consider “ACCAGCACACAUGAUACCAGCGACAUGAGGAUCACCCAUGUACGGCGUGUAUCGAAAGGUUGCCCUUGGCAGCAUGAUAGUGCUA”, for which the “apparent Kd” value worked out at 12.8 nM under setting [3] and 129 nM under setting [4].
“UGACAUUGCUCAGAUACCAGACAUGAGGAUCACCCAUGUGCCAAACGUACAAUAAUAAAUGUCCCUUGGCAGCUGAGCAAUGUCU”: the “apparent Kd” value under setting [3] was determined as 11.3 nM and the “apparent Kd” value under setting [4] was found to be 101 nM.
The corresponding values for “CUAGGAAACUAGUAAGGGUGGUAUUGAGAUACCAGUACAGAAAUGUACCCUUGGCAGCUCACUGCAACAUGAGGAUCACCCAUGU” are 24.1 nM and 55.9 nM.
Regarding “CCACACAUGAGGAUCACCCAUGUAAUUGAUACCAGAUUUAAAUGAGUCCCUUGGCAGCAGUGAGCUAGAGUUGUCGUAUAUAUGG”, the “apparent Kd” value runs as follows: under setting [1], 17 nM; under setting [2], 18.9 nM.
In the case of “GGGUAUGAUCCGGAUACCAGCGAACAUGAGGAUCACCCAUGUGACCUAAGAUAGGCUCUACGCCCUUGGCAGCCGCGAUCGCGUU”, the “apparent Kd” value by setting is: under setting [1], 24.8 nM; under setting [2], 16.1 nM.
The corresponding values for “UCGUGUGUUUCGGAUACCAGUGUGGUCGAUACAUGAGGAUCACCCAUGUGAGAGGAGGUACACCCUUGGCAGCUGGCUGUUGCGG” are 72 nM and 86.4 nM.
As to “ACAUAGAGAUUAAUCGUGGGCAUACUCGAUACCAGUAUUUUAACCUACCCUUGGCAGCGACAUGAGGAUCACCCAUGUGAGAUGA”, the “apparent Kd” value reads like this: under setting [3], 22.2 nM; under setting [4], 39.5 nM.
For the sequence “AUUUACAUGGUCAUAUAUAUAUCGUCAGAUACCAGACGAGAUAUUGUCCCUUGGCAGCUGUUACAUGAGGAUCACCCAUGUAAUU”, the “apparent Kd” value stood at 85.8 nM under setting [3] and 83.7 nM under setting [4].
The corresponding values for “ACAUGAGGAUCACCCAUGUGCCGUCUUGAUACCAGACGCGAAGUAGUCCCUUGGCAGCAACUACGUGACGGUCGCGCAUGUGUAG” are 16.6 nM and 28.6 nM.
“UGACAUUGCUGCGAUACCAGACAUGAGGAUCACCCAUGUACCAAGGUACCCGAAAGGAAUGUCCCUUGGCAGCGCAGCAAUGUCU”: the “apparent Kd” value under setting [3] came out at 9.4 nM and the “apparent Kd” value under setting [4] was 21.2 nM.
For the sequence “GCACCAGGUACGGAUACCAGCUAUAGGCCCUAUGGGCGACAUGAGGAUCACCCAUGUAAUGGCCCUUGGCAGCUGUACCUGGUGC”, the “apparent Kd” value under setting [1] stood at 169 nM and the “apparent Kd” value under setting [2] amounted to 11.3 nM.
In the case of “ACCUACACGGAGACGUGUAGGAGUAAUGAUACCAGCAUGGAGACAUGCCCUUGGCAGCGUUACAUGAGGAUCACCCAUGUACGUU”, the “apparent Kd” value under setting [3] stood at 10.2 nM and the “apparent Kd” value under setting [4] came out at 14.1 nM.
With “UUAGAUAUGACGGAUACCAGCGUGUUGUAGAACAUGAGGAUCACCCAUGUAGUGAUCAUGCGCCCUUGGCAGCUGGUAUGUUUGG”, the “apparent Kd” value reads like this: under setting [1], 262 nM; under setting [2], 829 nM.
